{
  "source": "ChEMBL document CHEMBL4689842",
  "about": "“EUbOPEN Chemogenomics Library wave 1” (2021)",
  "key": {"[1]": {"test_system": "Fibroblast", "experiment": "Multiplex assay against human fibroblast", "format": "toxicity, cell-based", "conditions": "10 µM, compound concentration 10 uM", "method_in_brief": "(§1)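 Tubulin, mitochondrial-mass and membrane-permeability phenotypes are per cents of healthy-nucleus cells. Cells were gated by CellPathfinder machine learning into Hoechst high-intensity objects or normal cells, normal cells into healthy, pyknosed or fragmented nuclei, and pyknosed cells into mitotic or apoptotic. Before that, live cells stained at seeding with Hoechst33342, BioTracker Green Microtubule Cytoskeleton Dye, MitoTracker Red and Annexin V Alexa Fluor 680 were imaged on a CQ1 microscope at 37°C and 5% CO2 after compound addition.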"}, "[2]": {"test_system": "HEK-293T", "experiment": "Multiplex assay against HEK293T", "format": "toxicity, cell-based", "conditions": "human, 10 µM, compound concentration 10 uM", "method_in_brief": "as §1"}},
  "note": "Values joined by “and” are separate entries in the source; they are usually repeats but may differ in a detail not shown here. Equal values may be shown once.",
  "data": [
    {"molecule": "COc1ccccc1-c1cc(Nc2cccc(CS(N)(=O)=O)c2)ncn1", "values": [
      {"measurement": "Population Apoptotic (%)", "setting": "[1]; 12 h, replicate 1", "result": "70% and 60%"},
      {"measurement": "Population Fragmented Nuclei (%)", "setting": "[1]; 12 h, replicate 1", "result": "24% and 28%"},
      {"measurement": "Population Healthy Nuclei (%)", "setting": "[1]; 12 h, replicate 1", "result": "62% and 53%"},
      {"measurement": "Population Hoechst High Intensity Objects (%)", "setting": "[1]; 12 h, replicate 1", "result": "11% and 10%"},
      {"measurement": "Population Membrane Permeable-Phenotype (%)", "setting": "[1]; 12 h, replicate 1", "result": 9, "unit": "%"},
      {"measurement": "Population Mitochondria Different-Phenotype (%)", "setting": "[1]; 12 h, replicate 1", "result": 4, "unit": "%"},
      {"measurement": "Population Mitotic Cells (%)", "setting": "[1]; 12 h, replicate 1", "result": "29% and 39%"},
      {"measurement": "Population Normal (%)", "setting": "[1]; 12 h, replicate 1", "result": "88% and 89%"},
      {"measurement": "Population Pyknosed Nuclei (%)", "setting": "[1]; 12 h, replicate 1", "result": "13% and 17%"},
      {"measurement": "Total Cell Count", "setting": "[1]; 12 h, replicate 1", "result": "208 and 254"},
      {"measurement": "Population Apoptotic (%)", "setting": "[1]; 12 h, replicate 2", "result": "50% and 75%"},
      {"measurement": "Population Fragmented Nuclei (%)", "setting": "[1]; 12 h, replicate 2", "result": "63% and 72%"},
      {"measurement": "Population Healthy Nuclei (%)", "setting": "[1]; 12 h, replicate 2", "result": "31% and 20%"},
      {"measurement": "Population Hoechst High Intensity Objects (%)", "setting": "[1]; 12 h, replicate 2", "result": "34% and 40%"},
      {"measurement": "Population Membrane Permeable-Phenotype (%)", "setting": "[1]; 12 h, replicate 2", "result": "16% and 10%"},
      {"measurement": "Population Mitochondria Different-Phenotype (%)", "setting": "[1]; 12 h, replicate 2", "result": "8% and 20%"},
      {"measurement": "Population Mitotic Cells (%)", "setting": "[1]; 12 h, replicate 2", "result": "50% and 25%"},
      {"measurement": "Population Normal (%)", "setting": "[1]; 12 h, replicate 2", "result": "65% and 59%"},
      {"measurement": "Population Pyknosed Nuclei (%)", "setting": "[1]; 12 h, replicate 2", "result": "5% and 8%"},
      {"measurement": "Population Tubulin-Different-Phenotype (%)", "setting": "[1]; 12 h, replicate 2", "result": "25% and 30%"},
      {"measurement": "Total Cell Count", "setting": "[1]; 12 h, replicate 2", "result": "58 and 84"},
      {"measurement": "Population Apoptotic (%)", "setting": "[1]; 24 h, replicate 1", "result": "75% and 66%"},
      {"measurement": "Population Fragmented Nuclei (%)", "setting": "[1]; 24 h, replicate 1", "result": "25% and 23%"},
      {"measurement": "Population Healthy Nuclei (%)", "setting": "[1]; 24 h, replicate 1", "result": "60% and 57%"},
      {"measurement": "Population Hoechst High Intensity Objects (%)", "setting": "[1]; 24 h, replicate 1", "result": "14% and 10%"},
      {"measurement": "Population Membrane Permeable-Phenotype (%)", "setting": "[1]; 24 h, replicate 1", "result": 7, "unit": "%"},
      {"measurement": "Population Mitochondria Different-Phenotype (%)", "setting": "[1]; 24 h, replicate 1", "result": "4% and 11%"},
      {"measurement": "Population Mitotic Cells (%)", "setting": "[1]; 24 h, replicate 1", "result": "24% and 33%"},
      {"measurement": "Population Normal (%)", "setting": "[1]; 24 h, replicate 1", "result": "85% and 89%"},
      {"measurement": "Population Pyknosed Nuclei (%)", "setting": "[1]; 24 h, replicate 1", "result": "14% and 19%"},
      {"measurement": "Total Cell Count", "setting": "[1]; 24 h, replicate 1", "result": "267 and 188"},
      {"measurement": "Population Apoptotic (%)", "setting": "[1]; 24 h, replicate 2", "result": 50, "unit": "%"},
      {"measurement": "Population Fragmented Nuclei (%)", "setting": "[1]; 24 h, replicate 2", "result": "54% and 70%"},
      {"measurement": "Population Healthy Nuclei (%)", "setting": "[1]; 24 h, replicate 2", "result": "40% and 26%"},
      {"measurement": "Population Hoechst High Intensity Objects (%)", "setting": "[1]; 24 h, replicate 2", "result": "30% and 28%"},
      {"measurement": "Population Membrane Permeable-Phenotype (%)", "setting": "[1]; 24 h, replicate 2", "result": "21% and 13%"},
      {"measurement": "Population Mitochondria Different-Phenotype (%)", "setting": "[1]; 24 h, replicate 2", "result": 0, "unit": "%"},
      {"measurement": "Population Mitotic Cells (%)", "setting": "[1]; 24 h, replicate 2", "result": 50, "unit": "%"},
      {"measurement": "Population Normal (%)", "setting": "[1]; 24 h, replicate 2", "result": "70% and 71%"},
      {"measurement": "Population Pyknosed Nuclei (%)", "setting": "[1]; 24 h, replicate 2", "result": "5% and 3%"},
      {"measurement": "Population Tubulin-Different-Phenotype (%)", "setting": "[1]; 24 h, replicate 2", "result": "28% and 26%"},
      {"measurement": "Total Cell Count", "setting": "[1]; 24 h, replicate 2", "result": "50 and 80"},
      {"measurement": "Population Apoptotic (%)", "setting": "[2]; 12 h, replicate 1", "result": "31% and 19%"},
      {"measurement": "Population Fragmented Nuclei (%)", "setting": "[2]; 12 h, replicate 1", "result": "21% and 13%"},
      {"measurement": "Population Healthy Nuclei (%)", "setting": "[2]; 12 h, replicate 1", "result": "58% and 71%"},
      {"measurement": "Population Hoechst High Intensity Objects (%)", "setting": "[2]; 12 h, replicate 1", "result": "17% and 8%"},
      {"measurement": "Population Membrane Permeable-Phenotype (%)", "setting": "[2]; 12 h, replicate 1", "result": 3, "unit": "%"},
      {"measurement": "Population Mitochondria Different-Phenotype (%)", "setting": "[2]; 12 h, replicate 1", "result": "6% and 5%"},
      {"measurement": "Population Mitotic Cells (%)", "setting": "[2]; 12 h, replicate 1", "result": "68% and 80%"},
      {"measurement": "Population Normal (%)", "setting": "[2]; 12 h, replicate 1", "result": "82% and 91%"},
      {"measurement": "Population Pyknosed Nuclei (%)", "setting": "[2]; 12 h, replicate 1", "result": "20% and 15%"},
      {"measurement": "Population Tubulin-Different-Phenotype (%)", "setting": "[2]; 12 h, replicate 1", "result": "5% and 3%"},
      {"measurement": "Total Cell Count", "setting": "[2]; 12 h, replicate 1", "result": "577 and 663"},
      {"measurement": "Population Apoptotic (%)", "setting": "[2]; 12 h, replicate 2", "result": "8% and 20%"},
      {"measurement": "Population Fragmented Nuclei (%)", "setting": "[2]; 12 h, replicate 2", "result": "11% and 9%"},
      {"measurement": "Population Healthy Nuclei (%)", "setting": "[2]; 12 h, replicate 2", "result": "84% and 85%"},
      {"measurement": "Population Hoechst High Intensity Objects (%)", "setting": "[2]; 12 h, replicate 2", "result": "1% and 3%"},
      {"measurement": "Population Membrane Permeable-Phenotype (%)", "setting": "[2]; 12 h, replicate 2", "result": "2% and 0%"},
      {"measurement": "Population Mitochondria Different-Phenotype (%)", "setting": "[2]; 12 h, replicate 2", "result": "7% and 12%"},
      {"measurement": "Population Mitotic Cells (%)", "setting": "[2]; 12 h, replicate 2", "result": 91, "unit": "%"},
      {"measurement": "Population Normal (%)", "setting": "[2]; 12 h, replicate 2", "result": "98% and 96%"},
      {"measurement": "Population Pyknosed Nuclei (%)", "setting": "[2]; 12 h, replicate 2", "result": "4% and 5%"},
      {"measurement": "Population Tubulin-Different-Phenotype (%)", "setting": "[2]; 12 h, replicate 2", "result": "6% and 7%"},
      {"measurement": "Total Cell Count", "setting": "[2]; 12 h, replicate 2", "result": "2027 and 1134"},
      {"measurement": "Population Apoptotic (%)", "setting": "[2]; 24 h, replicate 1", "result": "24% and 33%"},
      {"measurement": "Population Fragmented Nuclei (%)", "setting": "[2]; 24 h, replicate 1", "result": "14% and 19%"},
      {"measurement": "Population Healthy Nuclei (%)", "setting": "[2]; 24 h, replicate 1", "result": "76% and 63%"},
      {"measurement": "Population Hoechst High Intensity Objects (%)", "setting": "[2]; 24 h, replicate 1", "result": "4% and 13%"}
    ]}
  ]
}
